Results reported in ChEMBL document CHEMBL4152188, “Design, synthesis and biological evaluation of C(4) substituted monobactams as antibacterial agents against multidrug-resistant Gram-negative bacteria” (Eur J Med Chem, 2018).
≈ marks a conversion by molar mass, not a printed value.

Legend:
Format in all cases: functional
Pseudomonas aeruginosa [1] = assay: Antibacterial activity against IMP-4 producing Pseudomonas aeruginosa isolate 209321 after 18 hrs by CLSI broth microdilution method; details: isolate 209321, 18 h
Pseudomonas aeruginosa [2] = assay: Antibacterial activity against IMP-4 producing Pseudomonas aeruginosa isolate 209471 after 18 hrs in presence of BPL by CLSI broth microdilution method; details: isolate 209471, 18 h
Outline: (§1)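 CLSI broth microdilution against clinical isolates (ESBL E. coli, KPC-2 MDR K. pneumoniae, IMP-4 MDR P. aeruginosa; five per species). Iron limitation: Mueller-Hinton broth supplemented with 16 mg/liter 2,2'-bipyridyl to complex iron and induce iron uptake systems. Read-out: MIC.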

Escherichia coli [3] = assay: Antibacterial activity against Escherichia coli isolate 210737 after 18 hrs in presence of BPL by CLSI broth microdilution method; details: isolate 210737, 18 h; outline: as §1
Escherichia coli [4] = assay: Antibacterial activity against extended-spectrum beta-lactamase producing Escherichia coli isolate 212648 after 18 hrs by CLSI broth microdilution method; details: isolate 212648, 18 h
Klebsiella pneumoniae [5] = assay: Selectivity index, ratio of MIC for against KPC-2 producing Klebsiella pneumoniae isolate 212229 to MIC for against KPC-2 producing Klebsiella pneumoniae isolate 212229 in presence of BPL
Klebsiella pneumoniae [6] = assay: Antibacterial activity against KPC-2 producing Klebsiella pneumoniae isolate 212229 after 18 hrs by CLSI broth microdilution method; details: isolate 212229, 18 h
Klebsiella pneumoniae [7] = assay: Antibacterial activity against KPC-2 producing Klebsiella pneumoniae isolate 212423 after 18 hrs by CLSI broth microdilution method; details: isolate 212423, 18 h
Escherichia coli [8] = assay: Antibacterial activity against extended-spectrum beta-lactamase producing Escherichia coli isolate 208687 after 18 hrs in presence of BPL by CLSI broth microdilution method; details: isolate 208687, 18 h; outline: as §1
Escherichia coli [9] = assay: Antibacterial activity against extended-spectrum beta-lactamase producing Escherichia coli isolate 209285 after 18 hrs by CLSI broth microdilution method; details: isolate 209285, 18 h
Pseudomonas aeruginosa [10] = assay: Antibacterial activity against IMP-4 producing Pseudomonas aeruginosa isolate 207272 after 18 hrs in presence of BPL by CLSI broth microdilution method; details: isolate 207272, 18 h; outline: as §1
Klebsiella pneumoniae [11] = assay: Antibacterial activity against KPC-2 producing Klebsiella pneumoniae isolate 209735 after 18 hrs by CLSI broth microdilution method; details: isolate 209735, 18 h
Klebsiella pneumoniae [12] = assay: Selectivity index, ratio of MIC for against KPC-2 producing Klebsiella pneumoniae isolate 209632 to MIC for against KPC-2 producing Klebsiella pneumoniae isolate 209632 in presence of BPL
Klebsiella pneumoniae [13] = assay: Selectivity index, ratio of MIC for against KPC-2 producing Klebsiella pneumoniae isolate 209735 to MIC for against KPC-2 producing Klebsiella pneumoniae isolate 209735 in presence of BPL
Klebsiella pneumoniae [14] = assay: Selectivity index, ratio of MIC for against KPC-2 producing Klebsiella pneumoniae isolate 212232 to MIC for against KPC-2 producing Klebsiella pneumoniae isolate 212232 in presence of BPL
Escherichia coli [15] = assay: Antibacterial activity against extended-spectrum beta-lactamase producing Escherichia coli isolate 106342 after 18 hrs by CLSI broth microdilution method; details: isolate 106342, 18 h
Escherichia coli [16] = assay: Selectivity index, ratio of MIC for against extended-spectrum beta-lactamase producing Escherichia coli isolate 209285 to MIC for extended-spectrum beta-lactamase producing Escherichia coli isolate 209285 in presence of BPL
Klebsiella pneumoniae [17] = assay: Antibacterial activity against KPC-2 producing Klebsiella pneumoniae isolate 212232 after 18 hrs in presence of BPL by CLSI broth microdilution method; details: isolate 212232, 18 h; outline: as §1
Escherichia coli [18] = assay: Antibacterial activity against extended-spectrum beta-lactamase producing Escherichia coli isolate 106342 after 18 hrs in presence of BPL by CLSI broth microdilution method; details: isolate 106342, 18 h; outline: as §1
Escherichia coli [19] = assay: Antibacterial activity against Escherichia coli isolate 210737 after 18 hrs by CLSI broth microdilution method; details: isolate 210737, 18 h
Escherichia coli [20] = assay: Selectivity index, ratio of MIC for against extended-spectrum beta-lactamase producing Escherichia coli isolate 208687 to MIC for extended-spectrum beta-lactamase producing Escherichia coli isolate 208687 in presence of BPL
Klebsiella pneumoniae [21] = assay: Antibacterial activity against KPC-2 producing Klebsiella pneumoniae isolate 209632 after 18 hrs by CLSI broth microdilution method; details: isolate 209632, 18 h
Escherichia coli [22] = assay: Selectivity index, ratio of MIC for against extended-spectrum beta-lactamase producing Escherichia coli isolate 106342 to MIC for extended-spectrum beta-lactamase producing Escherichia coli isolate 106342 in presence of BPL
Pseudomonas aeruginosa [23] = assay: Selectivity index, ratio of MIC for against IMP-4 producing Pseudomonas aeruginosa isolate 208247 to MIC for against IMP-4 producing Pseudomonas aeruginosa isolate 208247 in presence of BPL
Escherichia coli [24] = assay: Selectivity index, ratio of MIC for against Escherichia coli isolate 210737 to MIC for Escherichia coli isolate 210737 in presence of BPL
Klebsiella pneumoniae [25] = assay: Antibacterial activity against KPC-2 producing Klebsiella pneumoniae isolate 212229 after 18 hrs in presence of BPL by CLSI broth microdilution method; details: isolate 212229, 18 h; outline: as §1
Klebsiella pneumoniae [26] = assay: Antibacterial activity against KPC-2 producing Klebsiella pneumoniae isolate 212423 after 18 hrs in presence of BPL by CLSI broth microdilution method; details: isolate 212423, 18 h; outline: as §1
Klebsiella pneumoniae [27] = assay: Antibacterial activity against KPC-2 producing Klebsiella pneumoniae isolate 209632 after 18 hrs in presence of BPL by CLSI broth microdilution method; details: isolate 209632, 18 h; outline: as §1
Pseudomonas aeruginosa [28] = assay: Antibacterial activity against IMP-4 producing Pseudomonas aeruginosa isolate 212886 after 18 hrs by CLSI broth microdilution method; details: isolate 212886, 18 h
Escherichia coli [29] = assay: Antibacterial activity against extended-spectrum beta-lactamase producing Escherichia coli isolate 212648 after 18 hrs in presence of BPL by CLSI broth microdilution method; details: isolate 212648, 18 h; outline: as §1
Escherichia coli [30] = assay: Antibacterial activity against extended-spectrum beta-lactamase producing Escherichia coli isolate 209285 after 18 hrs in presence of BPL by CLSI broth microdilution method; details: isolate 209285, 18 h; outline: as §1
Pseudomonas aeruginosa [31] = assay: Antibacterial activity against IMP-4 producing Pseudomonas aeruginosa isolate 208247 after 18 hrs in presence of BPL by CLSI broth microdilution method; details: isolate 208247, 18 h; outline: as §1
Pseudomonas aeruginosa [32] = assay: Selectivity index, ratio of MIC for against IMP-4 producing Pseudomonas aeruginosa isolate 212886 to MIC for against IMP-4 producing Pseudomonas aeruginosa isolate 212886 in presence of BPL
Pseudomonas aeruginosa [33] = assay: Antibacterial activity against IMP-4 producing Pseudomonas aeruginosa isolate 212886 after 18 hrs in presence of BPL by CLSI broth microdilution method; details: isolate 212886, 18 h; outline: as §1
Pseudomonas aeruginosa [34] = assay: Selectivity index, ratio of MIC for against IMP-4 producing Pseudomonas aeruginosa isolate 209471 to MIC for against IMP-4 producing Pseudomonas aeruginosa isolate 209471 in presence of BPL
Klebsiella pneumoniae [35] = assay: Antibacterial activity against KPC-2 producing Klebsiella pneumoniae isolate 209735 after 18 hrs in presence of BPL by CLSI broth microdilution method; details: isolate 209735, 18 h; outline: as §1
Klebsiella pneumoniae [36] = assay: Antibacterial activity against KPC-2 producing Klebsiella pneumoniae isolate 212232 after 18 hrs by CLSI broth microdilution method; details: isolate 212232, 18 h
Pseudomonas aeruginosa [37] = assay: Selectivity index, ratio of MIC for against IMP-4 producing Pseudomonas aeruginosa isolate 207272 to MIC for against IMP-4 producing Pseudomonas aeruginosa isolate 207272 in presence of BPL
Pseudomonas aeruginosa [38] = assay: Antibacterial activity against IMP-4 producing Pseudomonas aeruginosa isolate 207272 after 18 hrs by CLSI broth microdilution method; details: isolate 207272, 18 h
Klebsiella pneumoniae [39] = assay: Selectivity index, ratio of MIC for against KPC-2 producing Klebsiella pneumoniae isolate 212423 to MIC for against KPC-2 producing Klebsiella pneumoniae isolate 212423 in presence of BPL
Pseudomonas aeruginosa [40] = assay: Antibacterial activity against IMP-4 producing Pseudomonas aeruginosa isolate 209321 after 18 hrs in presence of BPL by CLSI broth microdilution method; details: isolate 209321, 18 h; outline: as §1
Pseudomonas aeruginosa [41] = assay: Selectivity index, ratio of MIC for against IMP-4 producing Pseudomonas aeruginosa isolate 209321 to MIC for against IMP-4 producing Pseudomonas aeruginosa isolate 209321 in presence of BPL
Escherichia coli [42] = assay: Selectivity index, ratio of MIC for against extended-spectrum beta-lactamase producing Escherichia coli isolate 212648 to MIC for extended-spectrum beta-lactamase producing Escherichia coli isolate 212648 in presence of BPL
Pseudomonas aeruginosa [43] = assay: Antibacterial activity against IMP-4 producing Pseudomonas aeruginosa isolate 209471 after 18 hrs by CLSI broth microdilution method; details: isolate 209471, 18 h
Escherichia coli [44] = assay: Antibacterial activity against extended-spectrum beta-lactamase producing Escherichia coli isolate 208687 after 18 hrs by CLSI broth microdilution method; details: isolate 208687, 18 h
Pseudomonas aeruginosa [45] = assay: Antibacterial activity against IMP-4 producing Pseudomonas aeruginosa isolate 208247 after 18 hrs by CLSI broth microdilution method; details: isolate 208247, 18 h

MIC (Pseudomonas aeruginosa [1]): 64 µg/mL (≈ 117 µM) | MIC (Pseudomonas aeruginosa [2]): > 64 µg/mL | MIC (Escherichia coli [3]): > 64 µg/mL | MIC (Escherichia coli [4]): 64 µg/mL (≈ 117 µM) | MIC (Klebsiella pneumoniae [6]): 8 µg/mL (≈ 14.6 µM) | MIC (Klebsiella pneumoniae [7]): 8 µg/mL (≈ 14.6 µM) | MIC (Escherichia coli [8]): 32 µg/mL | MIC (Escherichia coli [9]): 64 µg/mL (≈ 117 µM) | MIC (Pseudomonas aeruginosa [10]): > 64 µg/mL | MIC (Klebsiella pneumoniae [11]): 16 µg/mL (≈ 29.3 µM) | MIC (Escherichia coli [15]): 64 µg/mL (≈ 117 µM) | MIC (Klebsiella pneumoniae [17]): 2 µg/mL | MIC (Escherichia coli [18]): 64 µg/mL | MIC (Escherichia coli [19]): > 64 µg/mL | MIC (Klebsiella pneumoniae [21]): 8 µg/mL (≈ 14.6 µM) | MIC (Klebsiella pneumoniae [25]): 4 µg/mL | MIC (Klebsiella pneumoniae [26]): 8 µg/mL | MIC (Klebsiella pneumoniae [27]): 2 µg/mL | MIC (Pseudomonas aeruginosa [28]): > 64 µg/mL | MIC (Escherichia coli [29]): 64 µg/mL | MIC (Escherichia coli [30]): 32 µg/mL | MIC (Pseudomonas aeruginosa [31]): > 64 µg/mL | MIC (Pseudomonas aeruginosa [33]): 16 µg/mL | MIC (Klebsiella pneumoniae [35]): 16 µg/mL | MIC (Klebsiella pneumoniae [36]): 16 µg/mL (≈ 29.3 µM) | MIC (Pseudomonas aeruginosa [38]): > 64 µg/mL | MIC (Pseudomonas aeruginosa [40]): 64 µg/mL | MIC (Pseudomonas aeruginosa [43]): > 64 µg/mL | MIC (Escherichia coli [44]): 64 µg/mL (≈ 117 µM) | MIC (Pseudomonas aeruginosa [45]): > 64 µg/mL
Compound: CC(C)C(O/N=C(\C(=O)N[C@@H]1C(=O)N(S(=O)(=O)O)[C@@H]1CO)c1csc(N)n1)c1cc(=O)c(O)cn1O (stereo not given in full)
Selectivity Index (Klebsiella pneumoniae [5]): 2 | Selectivity Index (Klebsiella pneumoniae [12]): 4 | Selectivity Index (Klebsiella pneumoniae [13]): 1 | Selectivity Index (Klebsiella pneumoniae [14]): 8 | Selectivity Index (Escherichia coli [16]): 2 | Selectivity Index (Escherichia coli [20]): 2 | Selectivity Index (Escherichia coli [22]): 1 | Selectivity Index (Pseudomonas aeruginosa [23]): 1 - 4 | Selectivity Index (Escherichia coli [24]): 1 - 2 | Selectivity Index (Pseudomonas aeruginosa [32]): >4 | Selectivity Index (Pseudomonas aeruginosa [34]): 1 - 4 | Selectivity Index (Pseudomonas aeruginosa [37]): 1 - 4 | Selectivity Index (Klebsiella pneumoniae [39]): 1 | Selectivity Index (Pseudomonas aeruginosa [41]): 1 | Selectivity Index (Escherichia coli [42]): 1
